Our source for the IC50 values is ChEMBL document CHEMBL6078712, “Triterpenoid phthalimides as selective anti-cancer agents targeting mitochondrial apoptosis” (Eur J Med Chem, 2025).

A value given as a limit tells only on which side of the number the result lay.

One data set deals with HCT-116. The experiment in a line: Cytotoxicity against human HCT-116 cells assessed as inhibition of cell growth incubated for 72 hrs by MTS assay. The data set is classed as functional, cell-based. The note with it: HCT-116, 72 h. Summed up:
(§1)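 MTS assay on eight human cancer lines and two non-tumour fibroblast lines. IC50 is the concentration that inhibits cell growth by 50 %. SD typically up to 15 % of the mean.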
(In general: Formazan colour is commonly taken as a measure of viable cells.)

The test system of a further data set is K562. The data set can be described thus: Cytotoxicity against human K562 cells assessed as inhibition of cell growth incubated for 72 hrs by MTS assay. It is filed as functional, cell-based. The following applies: K562, 72 h. Summed up: as §1
Another data set deals with CCRF-CEM. The data set can be described thus: Cytotoxicity against human CCRF-CEM cells assessed as inhibition of cell growth incubated for 72 hrs by MTS assay. It is filed as functional, cell-based. Summed up:
as §1

The test system of the next data set is CEM-DNR. The data set can be described thus: Cytotoxicity against human CEM-DNR cells assessed as inhibition of cell growth incubated for 72 hrs by MTS assay. It is filed as functional, cell-based. The procedure, abridged: as §1
A short description of data set [1]: Cytotoxicity against human BJ cells assessed as inhibition of cell growth incubated for 72 hrs by MTS assay. The data set is classed as toxicity, cell-based. Summed up:
as §1

The next data set concerns A549. The data set can be described thus: Cytotoxicity against human A549 cells assessed as inhibition of cell growth incubated for 72 hrs by MTS assay. It is filed as functional, cell-based. The note with it: A549, 72 h. Summed up:
as §1

Data set [2] is described as follows: Cytotoxicity against human K562-Tax cells assessed as inhibition of cell growth incubated for 72 hrs by MTS assay. It is filed as functional, cell-based. Summed up:
as §1

Another data set relates to HCT 116 TP53(-/-). The data set can be described thus: Cytotoxicity against human HCT116-p53-null cells assessed as inhibition of cell growth incubated for 72 hrs by MTS assay. The data set is classed as functional, cell-based. The procedure, abridged: as §1
Data set [3] is described as follows: Cytotoxicity against human MRC5 cells assessed as inhibition of cell growth incubated for 72 hrs by MTS assay. The data set is classed as toxicity, cell-based. The procedure, abridged: as §1
Another data set has as its system U2OS. The data set can be described thus: Cytotoxicity against human U2OS cells assessed as inhibition of cell growth incubated for 72 hrs by MTS assay. It is filed as functional, cell-based. Summed up:
as §1

With `CC(=O)OC[C@]12CC[C@@H](c3ccc4c(c3)C(=O)NC4=O)[C@@H]1[C@H]1CC[C@@H]3[C@@]4(C)CC[C@H](OC(C)=O)C(C)(C)[C@@H]4CC[C@@]3(C)[C@]1(C)CC2`, the IC50 (with HCT-116; in the data set with K562; in the data set with CCRF-CEM; in the data set with CEM-DNR; with A549; in data set [2]) was > 50 µM in each case. Also, the IC50 with HCT 116 TP53(-/-) and in the data set with U2OS was > 50 µM each time. The IC50 at 72 h in [1] and in data set [3] was > 50 µM throughout.

Take `COC(=O)c1ccc([C@@H]2CC[C@]3(C(=O)O)CC[C@]4(C)[C@H](CC[C@@H]5[C@@]6(C)CC[C@H](O)C(C)(C)[C@@H]6CC[C@]54C)[C@@H]23)cc1C(=O)OC`: the concentration for half-maximal inhibition (IC50) in the data set with HCT-116 stood at 16.6 µM; with K562 it was 13.8 µM; in the data set on CCRF-CEM, 14.1 µM; in the data set on CEM-DNR, 11.5 µM; in the data set with A549, 11.1 µM; in [2], 11.5 µM. Further, the concentration for half-maximal inhibition (IC50) came out at 16.2 µM with HCT 116 TP53(-/-) and 19.6 µM in the data set with U2OS. Also, the IC50 at 72 h in data set [1] was 31.1 µM; in [3] it was 25.3 µM.

Take `CC1(C)[C@@H](O)CC[C@]2(C)[C@H]3CC[C@@H]4[C@H]5[C@H](c6ccc(C(=O)O)c(C(=O)O)c6)CC[C@]5(C(=O)O)CC[C@@]4(C)[C@]3(C)CC[C@@H]12`: the 50% inhibitory concentration (IC50) (in the data set on HCT-116; in the data set on K562; in the data set on CCRF-CEM; with CEM-DNR; in the data set on A549; in [2]) was > 50 µM in each case. Besides, the IC50 in the data set with HCT 116 TP53(-/-) and in the data set on U2OS was > 50 µM throughout. Further, the half-inhibitory concentration (IC50) at 72 h in [1] and in data set [3] was > 50 µM throughout.

As for `COC(=O)c1cc([C@@H]2CC[C@]3(C(=O)O)CC[C@]4(C)[C@H](CC[C@@H]5[C@@]6(C)CC[C@H](O)C(C)(C)[C@@H]6CC[C@]54C)[C@@H]23)cc(-c2ccccc2)c1C(=O)OC`, the 50% inhibitory concentration (IC50) in the data set with HCT-116 amounted to 5.46 µM; in the data set with K562 it was 6.12 µM; with CCRF-CEM it was 6.3 µM; with CEM-DNR, 4.85 µM; in the data set with A549, 4.44 µM; in data set [2] it was 4.36 µM. Further, the half-inhibitory concentration (IC50) amounted to 6.17 µM in the data set on HCT 116 TP53(-/-) and 9.94 µM in the data set with U2OS. In addition, the concentration for half-maximal inhibition (IC50) at 72 h in [1] was found to be 36.3 µM; in [3], 30.2 µM.

`CC1(C)[C@@H](O)CC[C@]2(C)[C@H]3CC[C@@H]4[C@H]5[C@H](c6ccc7c(c6)C(=O)N(c6ccc(C#N)cc6)C7=O)CC[C@]5(C(=O)O)CC[C@@]4(C)[C@]3(C)CC[C@@H]12`: the IC50 in the data set on HCT-116 is > 50 µM; with K562, > 50 µM; with CCRF-CEM it was 19.8 µM; in the data set with CEM-DNR, 27.3 µM; with A549, > 50 µM; in [2], 12.7 µM. Besides, the IC50 with HCT 116 TP53(-/-) and with U2OS was > 50 µM in each case. The IC50 at 72 h in [1] and in data set [3] was > 50 µM throughout.

As to `CC1(C)[C@@H](O)CC[C@]2(C)[C@H]3CC[C@@H]4[C@H]5[C@H](c6cc(C#N)c(C#N)c(-c7ccccc7)c6)CC[C@]5(C(=O)O)CC[C@@]4(C)[C@]3(C)CC[C@@H]12`, the IC50 in the data set on HCT-116 amounted to 26 µM; in the data set with K562, 27.8 µM; in the data set on CCRF-CEM, 5.99 µM; in the data set with CEM-DNR, 13.7 µM; in the data set with A549, 20.7 µM; in data set [2] it was 7 µM. Moreover, the results for the 50% inhibitory concentration (IC50) in the data set on HCT 116 TP53(-/-) and in the data set with U2OS were 31.6 µM and 19.2 µM, respectively. Also, the IC50 at 72 h in [1] came to 36.2 µM; in [3], 25.7 µM.

For `COC(=O)c1cc([C@@H]2CC[C@]3(CO)CC[C@]4(C)[C@H](CC[C@@H]5[C@@]6(C)CC[C@H](O)C(C)(C)[C@@H]6CC[C@]54C)[C@@H]23)cc(-c2ccccc2)c1C(=O)OC`, the IC50 (in the data set on HCT-116; with K562; in the data set with CCRF-CEM; in the data set on CEM-DNR; in the data set with A549; in data set [2]) was > 50 µM each time. For the same molecule, the IC50 in the data set with HCT 116 TP53(-/-) and in the data set on U2OS was > 50 µM throughout. In addition, the IC50 at 72 h in [1] and in data set [3] was > 50 µM in each case.

As for `COc1ccc(N2C(=O)c3cc([C@@H]4CC[C@]5(C(=O)O)CC[C@]6(C)[C@H](CC[C@@H]7[C@@]8(C)CC[C@H](O)C(C)(C)[C@@H]8CC[C@]76C)[C@@H]45)cc(-c4ccccc4)c3C2=O)cc1`, the IC50 in the data set with HCT-116 was > 50 µM; in the data set on K562, > 50 µM; with CCRF-CEM it was 13.6 µM; with CEM-DNR, > 50 µM; in the data set with A549, > 50 µM; in [2] it was 27.9 µM. Further, the half-maximal inhibitory concentration (IC50) in the data set on HCT 116 TP53(-/-) and in the data set with U2OS was > 50 µM in each case. Besides, the IC50 at 72 h in data set [1] and in data set [3] was > 50 µM in each case.

Regarding `CC(=O)O[C@H]1CC[C@]2(C)[C@H]3CC[C@@H]4[C@H]5[C@H](c6ccc7c(c6)C(=O)NC7=O)CC[C@]5(CO)CC[C@@]4(C)[C@]3(C)CC[C@H]2C1(C)C`, the IC50 was 19.7 µM in the data set on HCT-116; 36 µM in the data set with K562; 14 µM in the data set on CCRF-CEM; 9.21 µM in the data set with CEM-DNR; > 50 µM in the data set on A549; 7.43 µM in data set [2]. Also, the values for the IC50 in the data set on HCT 116 TP53(-/-) and with U2OS were 21.8 µM and 34.5 µM, respectively. Moreover, the values for the IC50 at 72 h in data set [1] and in [3] were > 50 µM and 28.5 µM, respectively.

Turning to `CC(=O)OC[C@]12CC[C@@H](c3cc4c(c(-c5ccccc5)c3)C(=O)NC4=O)[C@@H]1[C@H]1CC[C@@H]3[C@@]4(C)CC[C@H](OC(C)=O)C(C)(C)[C@@H]4CC[C@@]3(C)[C@]1(C)CC2`, the IC50 (in the data set with HCT-116; in the data set on K562; in the data set on CCRF-CEM; in the data set on CEM-DNR; in the data set with A549; in data set [2]) was > 50 µM in each case. Besides, the IC50 in the data set on HCT 116 TP53(-/-) and with U2OS was > 50 µM throughout. The IC50 at 72 h in data set [1] and in [3] was > 50 µM in each case.

Usually IC50 stands for the concentration that gives 50% inhibition.
